Assay results published in ChEMBL document CHEMBL3272042, “Novel heterocyclic nitrofurfural hydrazones. In vivo antirypanosomal activity” (J Med Chem, 1976).
Converted amounts (≈) assume the structure as drawn. The source made the active and inactive calls. The calls are words filed in the database; no cut-off is given here.

What was measured:
Trypanosoma cruzi [1] = assay: Antitrypanosomal activity against bloodstream forms of Trypanosoma cruzi by in vitro assay; assay type: functional; settings: for MIC: Trypanosoma cruzi
Outline: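 Serial dilution in liquid culture in Warren's medium. Read-outs are the minimum inhibitory concentration (MIC) and the minimum lethal concentration (MLC), both in μg/ml.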

Mus musculus [2] = assay: Toxicity in C3H/He mouse infected with bloodstream forms of Trypanosoma cruzi assessed as weight loss at 100 mg/kg, po bid administered through gavage starting 3 days post challenge for 5 successive days; assay type: organism-based; parameters: dose 100 mg/kg, route oral; settings: in vivo, 72 h
Outline: (§1)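 Male C3H/He mice were infected ip with 2×10^3 bloodstream forms of a Brazilian T. cruzi strain. Compounds were micronized to 0.5-2.0 μ and suspended in 0.9% NaCl, 1.0% Na-CMC, 0.5% Tween 80 and 0.05% antifoam B, dosed at 0.01 ml/2 g body weight. Groups of seven got 100 mg/kg by gavage twice daily for 5 days, starting day 3 postinfection, with untreated controls.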

Trypanosoma cruzi [3] = assay: Antitrypanosomal activity against bloodstream forms of Trypanosoma cruzi infected in C3H/He mouse assessed as increase in mean survival time at 100 mg/kg, po bid administered through gavage starting 3 days post challenge for 5 successive days relative to control; assay type: functional; settings: for survival at 100 mg/kg: Trypanosoma cruzi, po, 72 h
Outline: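 Male C3H/He mice infected ip with 2×10^3 bloodstream T. cruzi (Brazilian strain). Compound micronized to 0.5-2.0 μ and suspended in 0.9% NaCl, 1.0% Na carboxymethylcellulose, 0.5% Tween 80, 0.05% antifoam B; given at 100 mg/kg (0.01 ml/2 g) by gavage twice daily for 5 days from day 3 post-infection; groups of 7. Value is percent IMST over untreated controls; Student's t test.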

Mus musculus [4] = assay: Toxicity in C3H/He mouse infected with bloodstream forms of Trypanosoma cruzi assessed as weight loss at 200 mg/kg, po qid administered 4 times a day through gavage starting 3 days post challenge for 5 successive days; settings: in vivo, 72 h
Trypanosoma cruzi [5] = assay: Antitrypanosomal activity against bloodstream forms of Trypanosoma cruzi infected in C3H/He mouse assessed as parasitologic cures at 100 mg/kg, po bid administered through gavage starting 3 days post challenge for 5 successive days relative to control; assay type: functional, organism-based; parameters: dose 100 mg/kg; outline: as §1
Trypanosoma cruzi [6] = assay: Antitrypanosomal activity against bloodstream forms of Trypanosoma cruzi infected in C3H/He mouse assessed as parasitologic cures at 200 mg/kg, po administered 4 times a day through gavage starting 3 days post challenge for 5 successive days relative to control; assay type: functional, organism-based; parameters: dose 200 mg/kg
Outline: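 Male C3H/He mice were infected ip with 2×10^3 bloodstream T. cruzi forms (Brazilian strain). Compound was given orally at 200 mg/kg four times daily for 5 days, then followed for parasitemia, survival and body weight.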

Trypanosoma cruzi [7] = assay: Antitrypanosomal activity against bloodstream forms of Trypanosoma cruzi infected in C3H/He mouse assessed as increase in mean survival time at 100 mg/kg, ip bid starting 3 days post challenge for 5 successive days relative to control; assay type: functional; settings: 72 h, route intraperitoneal
Outline: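 Infection: ip inoculation of 2×10^3 bloodstream forms of a Brazilian T. cruzi strain into male C3H/He mice. Compound given by intraperitoneal route, 100 mg/kg twice daily. Value is percent increase in mean survival time beyond untreated controls, taken from mortality records; significance by Student's t test.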

Row | Compound | MLC (Trypanosoma cruzi [1]) [mg/L] | MIC (Trypanosoma cruzi [1]) [mg/L] | Activity (Mus musculus [2]) | survival at 100 mg/kg (Trypanosoma cruzi [3]) [%] | Survival (Trypanosoma cruzi [3]) [%] | Activity (Mus musculus [4]) | Activity (Trypanosoma cruzi [5]) | Activity (Trypanosoma cruzi [6]) | survival at 100 mg/kg (Trypanosoma cruzi [7]) [%]
1 | CCOC(=O)c1cnn2c(N/N=C/c3ccc([N+](=O)[O-])o3)cc(C)nc12 | 10 (≈ 27.9 µM) | 10 (≈ 27.9 µM) | Non-toxic | 1.3 |  |  |  |  | 
2 | O=[N+]([O-])c1ccc(/C=N/Nc2cc(Cl)nc3nccn23)o1 | 100 (≈ 326 µM) | 10 (≈ 32.6 µM) |  | 4.4 |  |  |  |  | 
3 | Cc1cc(N/N=C/c2ccc([N+](=O)[O-])o2)n2ccnc2n1 | >100 | > 100 |  |  |  |  |  |  | 
4 | Cc1cc(N/N=C/c2ccc([N+](=O)[O-])o2)n2ncc(S(=O)(=O)[O-])c2n1.[Na+] | >100 | > 100 | Non-toxic |  | 8.5 |  |  |  | 
5 | Cc1cc(N/N=C/c2ccc([N+](=O)[O-])o2)n2ncc(-c3ccccc3)c2n1 | 1 (≈ 2.76 µM) | < 1 | Non-toxic |  |  |  |  |  | 
6 | Cc1cc(N/N=C/c2ccc([N+](=O)[O-])o2)n2nccc2n1 | 10 (≈ 34.9 µM) | 10 (≈ 34.9 µM) | Non-toxic | 63.4 |  | Toxic | inactive | inactive | 
7 | O=[N+]([O-])c1ccc(/C=N/Nc2cc(Cl)nc3c(Cl)cnn23)o1 | 10 (≈ 29.3 µM) | 10 (≈ 29.3 µM) | Non-toxic | 14.6 |  |  |  |  | 
8 | Cc1cc(N/N=C/c2ccc([N+](=O)[O-])o2)n2ncc(S(=O)(=O)O)c2n1 | 100 (≈ 273 µM) | > 10 | Non-toxic | 9 |  |  |  |  | 
9 | O=[N+]([O-])c1ccc(/C=N/Nc2ccnc3ccnn23)o1 | 10 (≈ 36.7 µM) | 10 (≈ 36.7 µM) | Non-toxic | < 1 |  |  |  |  | 
10 | Cc1cc(N/N=C/c2ccc([N+](=O)[O-])o2)n2ncc(Br)c2n1 | >100 | 100 (≈ 274 µM) | Non-toxic | 21.9 |  |  |  |  | 
11 | Cc1cc(N/N=C/c2ccc([N+](=O)[O-])o2)n2ncc(-c3ccc(Cl)cc3)c2n1 | 3.2 (≈ 8.06 µM) | 1 (≈ 2.52 µM) | Non-toxic |  |  |  |  |  | 20.5
12 | Cc1cc(N/N=C/c2ccc([N+](=O)[O-])o2)n2ncnc2n1 | >100 | > 100 |  | 4.3 |  |  |  |  | 
13 | Cc1nc(N/N=C/c2ccc([N+](=O)[O-])o2)n2nc(-c3ccccc3)cc2n1 | 3.2 (≈ 8.81 µM) | 1 (≈ 2.75 µM) |  | 24.9 |  |  |  |  | 
14 | O=[N+]([O-])c1ccc(/C=N/Nc2cc(Cl)nc3ccnn23)o1 | 1 (≈ 3.26 µM) | < 1 | Non-toxic | 36.3 |  |  |  |  | 
